KCNQ1 block – human KCNQ1 channel inhibition. CHO-K1 KCNQ1, FluxOR thallium flux fluorescence; active compounds read high. P51787. B-score at 10 µM. AID 2642. actives 1.3% (n = 310,000);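 active = compounds whose thallium flux B-score, printed positive for inhibition, exceeds three library SD while starting fluorescence stays within three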;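 note: channel opened by potassium depolarization with thallium stimulus after 20 min compound exposure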
Target sequence (P51787 whole entry, looked up): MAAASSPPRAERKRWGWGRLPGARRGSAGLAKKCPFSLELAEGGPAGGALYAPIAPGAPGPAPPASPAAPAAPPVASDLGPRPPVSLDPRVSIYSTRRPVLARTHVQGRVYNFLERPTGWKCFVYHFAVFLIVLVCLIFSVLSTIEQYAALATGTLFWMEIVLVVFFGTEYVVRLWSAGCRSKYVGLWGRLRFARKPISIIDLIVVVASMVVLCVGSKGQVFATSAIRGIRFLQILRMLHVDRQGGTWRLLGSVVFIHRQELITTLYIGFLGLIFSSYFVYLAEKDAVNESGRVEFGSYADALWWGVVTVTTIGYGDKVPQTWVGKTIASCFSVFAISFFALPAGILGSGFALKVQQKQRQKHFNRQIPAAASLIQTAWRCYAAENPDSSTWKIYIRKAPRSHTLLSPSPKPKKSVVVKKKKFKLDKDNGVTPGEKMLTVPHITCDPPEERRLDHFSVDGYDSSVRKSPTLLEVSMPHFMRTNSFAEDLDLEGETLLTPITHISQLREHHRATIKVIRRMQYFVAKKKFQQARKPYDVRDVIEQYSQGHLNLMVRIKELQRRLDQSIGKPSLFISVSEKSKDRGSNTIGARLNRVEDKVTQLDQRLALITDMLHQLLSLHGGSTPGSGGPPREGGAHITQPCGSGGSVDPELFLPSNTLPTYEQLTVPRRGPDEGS
hERG rescue – shields human hERG channel from block by proarrhythmic agents. activation (rescue from dofetilide block), less the hit threshold, % at 10 µM. CHO-hERG, FluxOR thallium flux, dofetilide IC70 present. actives 0.51% (n = 310,000). AID 1511. Q12809;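 active = activation above the mean of controls blocked by dofetilide plus 5 SD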;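 note: thallium influx through hERG after potassium depolarization seen as dye fluorescence rise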
KCNK3 inh – human KCNK3 channel inhibition, primary screen | actives 0.84% (n = 340,000) | O14649 | CHO-KCNK3 thallium flux, FluxOR fluorescence; active compounds read low | B-score at 10 µM;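 active = B-score under library mean minus 4 SD, starting fluorescence ratio at most library mean plus 5 SD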;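 note: more negative B-score means stronger inhibition of thallium flux through KCNK3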
KCNK9 inh – human KCNK9 channel inhibition. Q9NPC2. HEK293 KCNK9, FluxOR thallium flux fluorescence; active compounds read low. B-score at 10 µM. actives 1.2% (n = 310,000);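 active = ratio B-score over 3 SD below the library mean, with starting fluorescence within 5 SD of its mean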;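 note: negative B-score means less thallium flux so channel inhibition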
KCNQ1 pot – human KCNQ1 channel potentiation or activation | P51787 | CHO-K1 KCNQ1, thallium flux FluxOR fluorescence; active compounds read high | B-score at 10 µM | actives 0.35% (n = 310,000) | AID 2648;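 active = fluorescence ratio B-score, a plate-corrected score, at least three library SD, with initial intensity B-score within 5 SD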
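Assay system: CHO-K1 cells stably expressing KCNQ1. Medium: assay buffer for compound exposure, DMSO matched across wells. Timing: 37 °C overnight plating, 90-min dark dye load, 20-min compound pretreatment. Signal: kinetic FluxOR fluorescence, 10 s baseline plus 110 s post-stimulus.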
KCNK3 inh conf – human KCNK3 channel inhibition, confirmation assay | shares compounds with KCNK3 inh | CHO-KCNK3 thallium flux, FluxOR fluorescence; 0% buffer, 100% carvedilol maximal block | ratio percent of control, % at 10 µM | actives 99% (n = 2,400);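 active = ratio percent of control, averaged over triplicates, above buffer control mean plus 5 SD, cut at about 64% in these data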;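 note: ratio is the fluorescence rise from min to max over baseline after thallium stimulus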
KCNK3 uninduced – KCNK3 inhibitor counter-screen hit in non-induced cells; actives 40% (n = 2,400); non-induced KCNK3 parental cells, FluxOR thallium flux; active compounds read low; AID 651747; thallium flux ratio (lower = more inhibition) at 10 µM; shares compounds with KCNK3 inh;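 active = thallium flux ratio, averaged over three wells, more than 5 SD below the buffer control mean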;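 note: host cells are CHO cells without KCNK3 induction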
Large screens that a line does not name were inactive (follow-up assays come after a bar, where shown). A selection: hits, their analogues and other compounds. The true share with any hit is near 3.1%.

Cc1oc(-c2cccc(Cl)c2)nc1CN1CCCC(C(=O)NC(C)c2ccc3c(c2)OCCO3)C1 (stereo not drawn)	KCNK3 inh -11 | KCNK3 inh conf 127 | KCNK3 uninduced 0.12
N#CC1=C(N)Oc2cc(O)c(Cl)cc2C1c1cccnc1 (stereo not drawn)	none
COc1ccc(N=Nc2ccc(O)c3ncccc23)cc1	none
COc1ccc(CN2C(=O)CS(=O)CC2=O)cc1OC	none
Cc1ccc2[nH]c3c(c2c1)CCCC3NCCO (stereo not drawn)	none
CC(C)(CNC(=O)c1ccc([N+](=O)[O-])c(Cl)c1)CNC(=O)c1ccc([N+](=O)[O-])c(Cl)c1	KCNK3 inh -9.8, KCNK9 inh -7.9 | KCNK3 inh conf 131 | KCNK3 uninduced 0.15
C(=N\N1CCN(Cc2ccccc2)CC1)/c1ccc(-c2ccccc2)cc1	none
CCC(C)NCCOCCOc1ccc(Cl)cc1Br (stereo not drawn)	none
CCOC(=O)c1c(NC(=O)c2cccs2)sc(C)c1CC	KCNK3 inh -9.8, KCNK9 inh -7.5 | KCNK3 inh conf 119 | KCNK3 uninduced inactive
CC1CCCCN1C(=S)Nc1ccc(OC(F)F)cc1 (stereo not drawn)	none
Cc1cccc(OCc2nc(C#N)c(NCc3ccc4c(c3)OCO4)o2)c1	KCNK3 inh -11.3 | KCNK3 inh conf 138.0 | KCNK3 uninduced 0.102
COCCOc1nc2c(c(=O)n(C)c(=O)n2C)n1Cc1cccc(OC)c1	KCNK3 inh -11 | KCNK3 inh conf 66.0 | KCNK3 uninduced inactive
COc1cccc(CN2CCN(S(=O)(=O)c3ccc(Cl)s3)CC2)c1	KCNK3 inh -9.22 | KCNK3 inh conf 116.3 | KCNK3 uninduced 0.127
O=C(O)c1cnnc2ccccc12	none (no result: KCNQ1 block, hERG rescue, KCNK9 inh, KCNQ1 pot)
Cc1cc(C)c2ccc(N)nc2c1O	none
CCOC(=O)c1cccc(N2C(=O)C3C(C2=O)C2C=CC3C23CC3)c1 (stereo not drawn)	KCNK3 inh -18.2 | KCNK3 inh conf 92.3 | KCNK3 uninduced inactive
COc1cccc(CN(C)C(=O)c2cc(COc3ccc4ncccc4c3)on2)c1	KCNK3 inh -9.8 | KCNK3 inh conf 120 | KCNK3 uninduced inactive
O=C(CCN1C(=O)c2ccccc2S1(=O)=O)Nc1ccc(F)c(F)c1F	none
O=C(Nc1ccc(Cl)cc1)Nc1ccccc1CC[N+](=O)[O-]	KCNQ1 block 8, KCNK3 inh -11 | KCNK3 inh conf 82 | KCNK3 uninduced inactive
COc1ccccc1C(=O)NCCC(=O)N1CCCC(C(F)(F)F)C1 (stereo not drawn)	KCNK3 inh -9.5 | KCNK3 inh conf 77 | KCNK3 uninduced inactive
Cc1nn(C(C)(C)C)c(OC(=O)c2cccs2)c1Sc1ccccc1	KCNK3 inh -12, KCNK9 inh -8.1 | KCNK3 inh conf 101 | KCNK3 uninduced inactive
CC(C)c1ccc(N(C(=O)c2snc(C(N)=O)c2N)C(C(=O)NC2CCCC2)c2ccncc2)cc1 (stereo not drawn)	none
COc1ccc(NC(=O)Nc2sc(=S)n(C)c2C)cc1	none
N#Cc1nc(COc2ccc(Cl)cc2)oc1NCc1ccc2c(c1)OCO2	KCNK3 inh -11.4 | KCNK3 inh conf 137.7 | KCNK3 uninduced 0.156
CCN(CC)S(=O)(=O)c1ccc(N2CCOCC2)c(NC(=O)Cc2ccc(Cl)cc2)c1	none
CCN(CC)CC(=O)Nc1ccc2c(c1)N(C(=O)CN(CC)CC)c1ccccc1CC2	none
COc1ccc(N(CC(=O)NCCSCc2ccco2)S(=O)(=O)c2ccccc2)cc1Cl	KCNK3 inh -10 | KCNK3 inh conf 106 | KCNK3 uninduced inactive
CCC(C)(C)n1nnnc1CN1CCN(C(c2ccccc2)c2ccccc2)CC1	KCNK3 inh -13 | KCNK3 inh conf 141 | KCNK3 uninduced 0.13
COc1ccc(-c2nc3ccccn3c2CN2CCN(c3ccccc3F)CC2)cc1	KCNK3 inh -8.78 | KCNK3 inh conf 106.3 | KCNK3 uninduced 0.157
COc1ccc(-c2[nH]ncc2N=Nc2ccccc2)cc1	KCNK3 inh -9.2 | KCNK3 inh conf 88 | KCNK3 uninduced inactive
CCn1c(=NC(=O)c2cccc(N3C(=O)CCC3=O)c2)sc2c(C)ccc(OC)c21	KCNK3 inh -9.4 | KCNK3 inh conf 106.3 | KCNK3 uninduced inactive
COC(=O)C1CCN(c2nc3ccccc3nc2C(C#N)C(=O)NCCc2ccccc2)CC1 (stereo not drawn)	none
COc1ccccc1CN(C)CC(=O)Nc1ccccc1-c1ccccc1	KCNK3 inh -8.78 | KCNK3 inh conf 115.7 | KCNK3 uninduced 0.137
COC(=O)C1=C(C)NC(C)=C(C(=O)OCC2CCCO2)C1c1cccc(Cl)c1 (stereo not drawn)	KCNK3 inh -11 | KCNK3 inh conf 117.3 | KCNK3 uninduced inactive
Oc1ccc(C[C@H]2CNC(=S)N2CC2CCCN2C[C@H](Cc2ccccc2)N2C[C@H](Cc3ccc(O)cc3)N(CCc3ccccc3)C2=S)cc1 (stereo partly drawn)	none (no result: KCNQ1 block, hERG rescue, KCNK9 inh, KCNQ1 pot)
C=CCN1CC2(c3ccccc3)CN(CC=C)CC(c3ccccc3)(C1)C2=O	none
COc1cc(NC(=O)CN2CCN(S(=O)(=O)/C=C/c3ccccc3)CC2)cc(OC)c1OC	none (no result: KCNQ1 block, hERG rescue, KCNK9 inh, KCNQ1 pot)
Oc1ccc(N=Nc2n[nH]c(-c3ccccc3)n2)cc1	none
Cc1ccc(S(=O)(=O)N(C)C)cc1NC(=O)COc1ccccc1C(=O)Nc1ccccc1	none
C=CCN=C1S/C(=C/c2cccc([N+](=O)[O-])c2)C(=O)N1CC=C	none
CCC/C(O)=C1\C(=O)CCCC1=NCCc1ccc(OCC)c(OCC)c1	KCNK3 inh -9.2 | KCNK3 inh conf 117 | KCNK3 uninduced inactive
COCCN(C(=O)COC(=O)CCCOc1ccc(OC)cc1)c1c(N)n(Cc2ccccc2)c(=O)[nH]c1=O	none
CCOC(=O)c1cc2occc2n1Cc1c(F)cccc1Cl	KCNK3 inh -9.8 | KCNK3 inh conf 77 | KCNK3 uninduced inactive
Cc1ccc(NC(=O)N(Cc2ccco2)C(C)c2ccco2)cc1C (stereo not drawn)	KCNK3 inh -9.02 | KCNK3 inh conf 110.0 | KCNK3 uninduced inactive
Cc1ccc(NC(=O)C(=O)NCCc2c[nH]c3ccccc23)c(C)c1	none
CC(CS(=O)(=O)c1ccccc1[N+](=O)[O-])N1CCOCC1 (stereo not drawn)	KCNK3 inh -9.1 | KCNK3 inh conf 84 | KCNK3 uninduced inactive
Cc1cccc2cc(CN(Cc3ccco3)C(=O)Nc3cccc(C#N)c3)c(Cl)nc12	KCNQ1 block 6, KCNK3 inh -9.3 | KCNK3 inh conf 122 | KCNK3 uninduced 0.14
O=C(COC(=O)C1CC(=O)N(Cc2ccccc2)C1)c1ccc(Br)cc1 (stereo not drawn)	none
CC(C)N(C(=O)CSc1nc(Cc2ccccc2)nc2ccccc12)C(C)C	KCNK3 inh -9.5 | KCNK3 inh conf 96 | KCNK3 uninduced inactive
